Reference: ChEMBL document CHEMBL1136779 (J Med Chem, 2003)

T1: Carboxypeptidase G2 (Pseudomonas aeruginosa (strain ATCC 15692 / PAO1 / 1C / PRS 101 / LMG12228)) (UniProt Q9I056)
T1 sequence (whole entry): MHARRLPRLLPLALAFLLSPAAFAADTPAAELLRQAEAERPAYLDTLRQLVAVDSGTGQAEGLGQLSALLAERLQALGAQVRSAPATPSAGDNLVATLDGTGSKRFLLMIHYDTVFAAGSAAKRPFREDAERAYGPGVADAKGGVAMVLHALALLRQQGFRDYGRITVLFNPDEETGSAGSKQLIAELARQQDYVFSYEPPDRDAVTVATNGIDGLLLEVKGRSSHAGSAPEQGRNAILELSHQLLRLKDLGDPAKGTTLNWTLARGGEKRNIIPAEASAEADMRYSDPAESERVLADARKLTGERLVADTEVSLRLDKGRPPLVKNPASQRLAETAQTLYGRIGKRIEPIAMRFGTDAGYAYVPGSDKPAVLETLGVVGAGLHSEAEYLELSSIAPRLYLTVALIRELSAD

B1: Carboxypeptidase G2 (Pseudomonas aeruginosa (strain ATCC 15692 / PAO1 / 1C / PRS 101 / LMG12228)), Q9I056 (protein)
chain: T1 sequence (whole entry)

Assays:
[1] = biological target: T1, Carboxypeptidase G2 (Pseudomonas aeruginosa (strain ATCC 15692 / PAO1 / 1C / PRS 101 / LMG12228)); experiment: (§1) The kinetics of activation of the self-immolative prodrug by Carboxypeptidase G2 was measured
In short: (§2)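 CPG2 (50 mU) with prodrug 5-50 µM in 5 µM steps in CPG2 assay buffer (100 mM Tris-HCl pH 7.3, 260 µM ZnCl₂), 37 °C. Remaining prodrug quantified by HPLC at 0, 5, 10, 15 and 20 min; Km and kcat derived.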

WiDr [2] = experiment: Cytotoxicity in WiDr cells expressing beta-galactosidase control; assay type: functional, cell-based; conditions: Homo sapiens
In short: (§3)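 WiDr cells stably expressing surface-tethered CPG2 (stCPG2(Q)3) or β-galactosidase control; 2 × 10⁶ cells seeded, confluent after 48 h. Compound in DMSO stock diluted in medium, re-added at similar concentration after 1 h, further 20 h exposure. Cells reseeded in quadruplicate at ~2 × 10³/well, grown until controls confluent; SRB stain, 590 nm. IC50 from log dose-response sigmoid fit.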

[3] = Half-life period (prodrug) was determined; assay type: ADME
In short: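 Aqueous stability: 100 µM compound in CPG2 assay buffer (100 mM Tris-HCl pH 7.3, 260 µM ZnCl₂). Remaining parent measured by isocratic reverse-phase HPLC (10 mM ammonium acetate pH 5.0/methanol, UV 250 or 265-275 nm) at several times. Half-life from one-phase exponential decay fit. Labile compounds instead followed by absorbance change over 3 min; t½ = 0.69/rate constant.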

[4] = Ratio of the half-life period of the prodrug and the drug was determined; assay type: ADME
WiDr [5] = experiment: Cytotoxicity in WiDr cells expressing surface-tethered carboxypeptidase G2 (CPG2); assay type: functional, cell-based; conditions: Homo sapiens; in short: as §3
[6] = biological target: T1, Carboxypeptidase G2 (Pseudomonas aeruginosa (strain ATCC 15692 / PAO1 / 1C / PRS 101 / LMG12228)); experiment: Ratio of kinetic constants Kcat and Km was determined against Carboxypeptidase G2; in short: as §2
WiDr [7] = experiment: Compound was tested for cytotoxicity in WiDr cells engineered for stable expression of surface-tethered CPG2; assay type: functional, cell-based; conditions: Homo sapiens; in short: as §3
WiDr [8] = experiment: Compound was tested for cytotoxicity in WiDr cells engineered for stable expression of beta-galactosidase; assay type: functional, cell-based; conditions: Homo sapiens; in short: as §3
[9] = compound: O=C(O)CC[C@H](NC(=O)Nc1ccc(CO)cc1)C(=O)O; experiment: as §1; in short: as §2
[10] = compound: O=C(O)CC[C@H](NC(=O)Nc1ccc(COC(=O)Nc2ccccc2N(CCCl)CCCl)cc1)C(=O)O; experiment: as §1; in short: as §2
[11] = compound: CN(C(=O)OCc1ccc(NC(=O)N[C@@H](CCC(=O)O)C(=O)O)cc1)c1ccc(N(CCCl)CCCl)cc1; experiment: as §1; in short: as §2
[12] = compound: O=C(O)CC[C@H](NC(=O)Oc1ccc(COC(=O)Nc2ccc(N(CCCl)CCCl)cc2)cc1)C(=O)O; experiment: as §1; in short: as §2
[13] = compound: O=C(O)CC[C@H](NC(=O)Oc1ccc(CO)cc1)C(=O)O; experiment: as §1; in short: as §2
[14] = compound: O=C(O)CC[C@H](NC(=O)Nc1ccc(COC(=O)Nc2ccc(N(CCCl)CCCl)cc2)cc1)C(=O)O; experiment: as §1; in short: as §2
[15] = compound: O=C(O)CC[C@H](NC(=O)Oc1ccc(COC(=O)Nc2ccccc2N(CCCl)CCCl)cc1)C(=O)O; experiment: as §1; in short: as §2
[16] = compound: CN(C(=O)OCc1ccc(OC(=O)N[C@@H](CCC(=O)O)C(=O)O)cc1)c1ccc(N(CCCl)CCCl)cc1; experiment: as §1; in short: as §2

| Molecule | k cat [1] [s⁻¹] | IC50 (WiDr [2]) [µM] | T1/2 [3] [min] | Ratio [4] | IC50 (WiDr [5]) [µM] | other results |
| --- | --- | --- | --- | --- | --- | --- |
| O=C(O)CC[C@H](NC(=O)Nc1ccc(COC(=O)Nc2ccc(N(CCCl)CCCl)cc2)cc1)C(=O)O | 10 |  |  |  |  |  |
| O=C(O)CC[C@H](NC(=O)Nc1ccc(COC(=O)Nc2ccc(N(CCBr)CCBr)cc2)cc1)C(=O)O |  | 205 | 0.85 | 0.4 | 3.1 |  |
| O=C(O)CC[C@H](NC(=O)Nc1ccc(CO)cc1)C(=O)O | 65.4 |  |  |  |  | k cat/Km [6]: 21.1 |
| O=C(O)CC[C@H](NC(=O)Nc1ccc(COC(=O)Nc2ccc(N(CCI)CCI)cc2)cc1)C(=O)O |  | 180 | 0.97 | 1.9 | 1.8 |  |
| O=C(O)CC[C@H](NC(=O)Nc1ccc(COC(=O)Nc2ccccc2N(CCBr)CCBr)cc1)C(=O)O |  | 118 | 3 | 3.5 | 4.7 |  |
| CS(=O)(=O)OCCN(CCCl)c1ccccc1NC(=O)OCc1ccc(OC(=O)N[C@@H](CCC(=O)O)C(=O)O)cc1 |  | 148 | 10 |  | 28.5 |  |
| CN(C(=O)OCc1ccc(NC(=O)N[C@@H](CCC(=O)O)C(=O)O)cc1)c1ccc(N(CCCl)CCCl)cc1 | 5.5 | 39.7 | 173.6 | 20.9 | 2.5 | k cat/Km [6]: 0.91 |
| O=C(O)CC[C@H](NC(=O)Oc1ccc(COC(=O)Nc2ccc(N(CCI)CCI)cc2)cc1)C(=O)O |  | 53.6 | 0.98 | 2 | 1.3 |  |
| O=C(O)CC[C@H](NC(=O)Oc1ccc(CO)cc1)C(=O)O | 140 |  |  |  |  | k cat/Km [6]: 82.3 |
| O=C(O)CC[C@H](NC(=O)Oc1ccc(COC(=O)Nc2ccccc2N(CCBr)CCBr)cc1)C(=O)O |  | 183 | 3.74 | 3.5 | 95.2 |  |
| CS(=O)(=O)OCCN(CCOS(C)(=O)=O)c1ccccc1NC(=O)OCc1ccc(OC(=O)N[C@@H](CCC(=O)O)C(=O)O)cc1 |  | 208 | 10.8 |  | 40 |  |
| O=C(O)CC[C@H](NC(=O)Nc1ccc(COC(=O)Nc2ccccc2N(CCI)CCI)cc1)C(=O)O |  | 149 | 2.7 |  | 3 |  |
| CN(C(=O)OCc1ccc(OC(=O)N[C@@H](CCC(=O)O)C(=O)O)cc1)c1ccc(N(CCI)CCI)cc1 |  | 21.5 | 4.6 | 7.7 | 2.6 |  |
| CS(=O)(=O)OCCN(CCCl)c1ccc(C(=O)N[C@@H](CCC(=O)O)C(=O)O)cc1 |  |  | 59 | 2.3 |  | IC50 (WiDr [7]): 100 µM; IC50 (WiDr [8]): 3230 µM |
| CN(C(=O)OCc1ccc(OC(=O)N[C@@H](CCC(=O)O)C(=O)O)cc1)c1ccc(N(CCBr)CCBr)cc1 |  | 27.2 | 2.7 | 1 | 3.6 |  |
| CN(C(=O)OCc1ccc(NC(=O)N[C@@H](CCC(=O)O)C(=O)O)cc1)c1ccc(N(CCI)CCI)cc1 |  |  | 3.9 | 6.5 | 1.5 |  |
| CN(C(=O)OCc1ccc(NC(=O)N[C@@H](CCC(=O)O)C(=O)O)cc1)c1ccc(N(CCBr)CCBr)cc1 |  |  | 2.8 | 1 | 4.1 |  |
| O=C(O)CC[C@H](NC(=O)Oc1ccc(COC(=O)Nc2ccc(N(CCCl)CCCl)cc2)cc1)C(=O)O | < 10 |  |  |  |  |  |
| O=C(O)CC[C@H](NC(=O)Nc1ccc(COC(=O)Nc2ccccc2N(CCCl)CCCl)cc1)C(=O)O | 2.92 | 21.1 | 107.5 | 13.9 | 4.5 | k cat/Km [6]: 5.31 |
| O=C(O)CC[C@H](NC(=O)Oc1ccc(COC(=O)Nc2ccc(N(CCBr)CCBr)cc2)cc1)C(=O)O |  | 99.7 | 0.9 | 0.4 | 2.6 |  |
| CN(C(=O)OCc1ccc(OC(=O)N[C@@H](CCC(=O)O)C(=O)O)cc1)c1ccc(N(CCCl)CCCl)cc1 | 4.32 | 19.6 | 173.6 | 20.6 | 1.7 | k cat/Km [6]: 1.78 |
| O=C(O)CC[C@H](NC(=O)Oc1ccc(COC(=O)Nc2ccccc2N(CCI)CCI)cc1)C(=O)O |  | 73.3 | 2.1 |  | 19 |  |
| O=C(O)CC[C@H](NC(=O)Oc1ccc(COC(=O)Nc2ccccc2N(CCCl)CCCl)cc1)C(=O)O | 4.27 | 38.1 | 146.3 | 11.9 | 28.1 | k cat/Km [6]: 4.14 |
| B1 |  |  |  |  |  | Km [9]: 3.1 µM; Km [10]: 0.55 µM; Km [11]: 6.05 µM; Km [12]: < 5 µM; Km [13]: 1.7 µM; Km [14]: < 5 µM; Km [15]: 1.02 µM; Km [16]: 2.43 µM |
